Where “and” joins values, the source holds several entries; their conditions need not be identical. Identical values can stand only once.
tested on: U2OS; experiment: Multiplex assay against U2OS; type: toxicity, cell-based; conditions: human, 12 h, 1 µM, compound concentration 1 uM
In short: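 Per cents of healthy-nucleus cells form the tubulin, mitochondrial-mass and membrane-permeability phenotype values. Live cells were stained at seeding with Hoechst33342, BioTracker Green Microtubule Cytoskeleton Dye, MitoTracker Red and Annexin V Alexa Fluor 680. After compound addition they were imaged on a CQ1 microscope at 37°C and 5% CO2, and CellPathfinder machine-learning gating split them into Hoechst high-intensity objects or normal cells, normal cells into healthy, pyknosed or fragmented nuclei, and pyknosed cells into mitotic or apoptotic.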

**Q.** What does the source list for `CCCCC[C@H](O)/C=C/[C@H]1[C@H](O)CC(=O)[C@@H]1CCCCCCC(=O)O` [ALPROSTADIL]?
**A.** Population Apoptotic (%): 100% and 77%; Population Fragmented Nuclei (%): 31% and 11%; Population Healthy Nuclei (%): 62% and 81%; Population Hoechst High Intensity Objects (%): 1% and 0%; Population Membrane Permeable-Phenotype (%): 4% and 9%; Population Mitochondria Different-Phenotype (%): 2% and 5%; Population Mitotic Cells (%): 0% and 22%; Population Normal (%): 98% and 100%; Population Pyknosed Nuclei (%): 6%; Population Tubulin-Different-Phenotype (%): 2% and 6%; Total Cell Count: 219 and 132

**Q.** Which results are given for `Cl.N=C(N)NC(=O)Cc1c(Cl)cccc1Cl` [GUANFACINE HYDROCHLORIDE]?
**A.** Population Apoptotic (%): 80% and 100%; Population Fragmented Nuclei (%): 28% and 20%; Population Healthy Nuclei (%): 55% and 72%; Population Hoechst High Intensity Objects (%): 4% and 2%; Population Membrane Permeable-Phenotype (%): 5% and 8%; Population Mitochondria Different-Phenotype (%): 1% and 2%; Population Mitotic Cells (%): 19% and 0%; Population Normal (%): 95% and 97%; Population Pyknosed Nuclei (%): 16% and 7%; Population Tubulin-Different-Phenotype (%): 2% and 6%; Total Cell Count: 165 and 129

same assay, conditions: human, 12 h, 10 µM, compound concentration 10 uM

**Q.** Which “Population Apoptotic (%)” value does the source give for `CCCCC[C@H](O)/C=C/[C@H]1[C@H](O)CC(=O)[C@@H]1CCCCCCC(=O)O` [ALPROSTADIL] here?
**A.** 71% and 77%

**Q.** What about the “Population Fragmented Nuclei (%)” value of the same molecule?
**A.** 23% and 15%

**Q.** What about the “Population Healthy Nuclei (%)” value of the same molecule?
**A.** 69% and 75%

**Q.** And the “Population Hoechst High Intensity Objects (%)” value?
**A.** 1% and 2%

**Q.** And the “Population Membrane Permeable-Phenotype (%)” value?
**A.** 1% and 5%

**Q.** And the “Population Mitochondria Different-Phenotype (%)” value?
**A.** 0% and 3%

**Q.** And the “Population Mitotic Cells (%)” value?
**A.** 28% and 22%

**Q.** And the “Population Normal (%)” value?
**A.** 98% and 97%

**Q.** And the “Population Pyknosed Nuclei (%)” value?
**A.** 6% and 8%

**Q.** What about the “Population Tubulin-Different-Phenotype (%)” value of the same molecule?
**A.** 0% and 5%

**Q.** What about the “Total Cell Count” value of the same molecule?
**A.** 222 and 104

**Q.** How did the “Population Apoptotic (%)” value turn out when `Cl.N=C(N)NC(=O)Cc1c(Cl)cccc1Cl` [GUANFACINE HYDROCHLORIDE] was run?
**A.** 87% and 77%

**Q.** And the “Population Fragmented Nuclei (%)” value?
**A.** 27% and 18%

**Q.** What about the “Population Healthy Nuclei (%)” value of the same molecule?
**A.** 61% and 74%

**Q.** And the “Population Hoechst High Intensity Objects (%)” value?
**A.** 1%

**Q.** What about the “Population Membrane Permeable-Phenotype (%)” value of the same molecule?
**A.** 10% and 12%

**Q.** And the “Population Mitochondria Different-Phenotype (%)” value?
**A.** 3% and 7%

**Q.** And the “Population Mitotic Cells (%)” value?
**A.** 12% and 22%

**Q.** And the “Population Normal (%)” value?
**A.** 98%

**Q.** What about the “Population Pyknosed Nuclei (%)” value of the same molecule?
**A.** 11% and 7%

**Q.** What about the “Population Tubulin-Different-Phenotype (%)” value of the same molecule?
**A.** 7% and 10%

**Q.** What about the “Total Cell Count” value of the same molecule?
**A.** 280 and 130

same assay, conditions: human, 24 h, 1 µM, compound concentration 1 uM

**Q.** Which “Population Apoptotic (%)” value does the source give for `CCCCC[C@H](O)/C=C/[C@H]1[C@H](O)CC(=O)[C@@H]1CCCCCCC(=O)O` [ALPROSTADIL] here?
**A.** 91% and 87%

**Q.** And the “Population Fragmented Nuclei (%)” value?
**A.** 25% and 14%

**Q.** What about the “Population Healthy Nuclei (%)” value of the same molecule?
**A.** 65% and 75%

**Q.** And the “Population Hoechst High Intensity Objects (%)” value?
**A.** 1% and 0%

**Q.** And the “Population Membrane Permeable-Phenotype (%)” value?
**A.** 5% and 8%

**Q.** And the “Population Mitochondria Different-Phenotype (%)” value?
**A.** 2% and 4%

**Q.** What about the “Population Mitotic Cells (%)” value of the same molecule?
**A.** 8% and 12%

**Q.** What about the “Population Normal (%)” value of the same molecule?
**A.** 98% and 99%

**Q.** And the “Population Pyknosed Nuclei (%)” value?
**A.** 9%

**Q.** And the “Population Tubulin-Different-Phenotype (%)” value?
**A.** 3%

**Q.** And the “Total Cell Count” value?
**A.** 263 and 166

**Q.** With `Cl.N=C(N)NC(=O)Cc1c(Cl)cccc1Cl` [GUANFACINE HYDROCHLORIDE] as the molecule, how does the “Population Apoptotic (%)” value read?
**A.** 75% and 83%

**Q.** And the “Population Fragmented Nuclei (%)” value?
**A.** 32% and 18%

**Q.** And the “Population Healthy Nuclei (%)” value?
**A.** 56% and 74%

**Q.** What about the “Population Hoechst High Intensity Objects (%)” value of the same molecule?
**A.** 3% and 0%

**Q.** And the “Population Membrane Permeable-Phenotype (%)” value?
**A.** 5% and 8%

**Q.** What about the “Population Mitochondria Different-Phenotype (%)” value of the same molecule?
**A.** 3% and 4%

**Q.** What about the “Population Mitotic Cells (%)” value of the same molecule?
**A.** 25% and 16%

**Q.** What about the “Population Normal (%)” value of the same molecule?
**A.** 96% and 99%

**Q.** And the “Population Pyknosed Nuclei (%)” value?
**A.** 10% and 7%

**Q.** What about the “Population Tubulin-Different-Phenotype (%)” value of the same molecule?
**A.** 2% and 5%

**Q.** And the “Total Cell Count” value?
**A.** 194 and 160

same assay, conditions: human, 24 h, 10 µM, compound concentration 10 uM

**Q.** What does the source list for `CCCCC[C@H](O)/C=C/[C@H]1[C@H](O)CC(=O)[C@@H]1CCCCCCC(=O)O` [ALPROSTADIL]?
**A.** Population Apoptotic (%): 94% and 100%; Population Fragmented Nuclei (%): 19% and 12%; Population Healthy Nuclei (%): 74% and 76%; Population Hoechst High Intensity Objects (%): 1% and 0%; Population Membrane Permeable-Phenotype (%): 5% and 4%; Population Mitochondria Different-Phenotype (%): 0% and 2%; Population Mitotic Cells (%): 5% and 0%; Population Normal (%): 98% and 99%; Population Pyknosed Nuclei (%): 6% and 10%; Population Tubulin-Different-Phenotype (%): 3% and 1%; Total Cell Count: 271 and 131

**Q.** Which results are given for `Cl.N=C(N)NC(=O)Cc1c(Cl)cccc1Cl` [GUANFACINE HYDROCHLORIDE]?
**A.** Population Apoptotic (%): 84% and 83%; Population Fragmented Nuclei (%): 25% and 15%; Population Healthy Nuclei (%): 64% and 76%; Population Hoechst High Intensity Objects (%): 0% and 2%; Population Membrane Permeable-Phenotype (%): 9% and 10%; Population Mitochondria Different-Phenotype (%): 2% and 4%; Population Mitotic Cells (%): 15% and 16%; Population Normal (%): 99% and 97%; Population Pyknosed Nuclei (%): 9% and 7%; Population Tubulin-Different-Phenotype (%): 4% and 5%; Total Cell Count: 326 and 160

same assay, conditions: human, 48 h, 1 µM, compound concentration 1 uM

**Q.** Which “Population Apoptotic (%)” value does the source give for `CCCCC[C@H](O)/C=C/[C@H]1[C@H](O)CC(=O)[C@@H]1CCCCCCC(=O)O` [ALPROSTADIL] here?
**A.** 87% and 95%

**Q.** And the “Population Fragmented Nuclei (%)” value?
**A.** 22% and 18%

**Q.** And the “Population Healthy Nuclei (%)” value?
**A.** 68% and 71%

**Q.** What about the “Population Hoechst High Intensity Objects (%)” value of the same molecule?
**A.** 2% and 3%

**Q.** And the “Population Membrane Permeable-Phenotype (%)” value?
**A.** 4% and 6%

**Q.** And the “Population Mitochondria Different-Phenotype (%)” value?
**A.** 2% and 5%

**Q.** What about the “Population Mitotic Cells (%)” value of the same molecule?
**A.** 12% and 4%

**Q.** And the “Population Normal (%)” value?
**A.** 97% and 96%

**Q.** What about the “Population Pyknosed Nuclei (%)” value of the same molecule?
**A.** 9%

**Q.** And the “Population Tubulin-Different-Phenotype (%)” value?
**A.** 2% and 6%

**Q.** And the “Total Cell Count” value?
**A.** 367 and 236

**Q.** For `Cl.N=C(N)NC(=O)Cc1c(Cl)cccc1Cl` [GUANFACINE HYDROCHLORIDE], which “Population Apoptotic (%)” value is on record?
**A.** 89% and 90%

**Q.** What about the “Population Fragmented Nuclei (%)” value of the same molecule?
**A.** 28% and 16%

**Q.** What about the “Population Healthy Nuclei (%)” value of the same molecule?
**A.** 60% and 73%

**Q.** And the “Population Hoechst High Intensity Objects (%)” value?
**A.** 2% and 3%

**Q.** And the “Population Membrane Permeable-Phenotype (%)” value?
**A.** 4% and 8%

**Q.** What about the “Population Mitochondria Different-Phenotype (%)” value of the same molecule?
**A.** 3% and 4%

**Q.** What about the “Population Mitotic Cells (%)” value of the same molecule?
**A.** 10% and 9%

**Q.** And the “Population Normal (%)” value?
**A.** 97% and 96%

**Q.** And the “Population Pyknosed Nuclei (%)” value?
**A.** 10%

**Q.** What about the “Population Tubulin-Different-Phenotype (%)” value of the same molecule?
**A.** 3% and 6%

**Q.** What about the “Total Cell Count” value of the same molecule?
**A.** 262 and 217

same assay, conditions: human, 48 h, 10 µM, compound concentration 10 uM

**Q.** Which “Population Apoptotic (%)” value does the source give for `CCCCC[C@H](O)/C=C/[C@H]1[C@H](O)CC(=O)[C@@H]1CCCCCCC(=O)O` [ALPROSTADIL] here?
**A.** 88% and 100%

**Q.** What about the “Population Fragmented Nuclei (%)” value of the same molecule?
**A.** 13% and 11%

**Q.** And the “Population Healthy Nuclei (%)” value?
**A.** 76% and 77%

**Q.** What about the “Population Hoechst High Intensity Objects (%)” value of the same molecule?
**A.** 0% and 2%

**Q.** And the “Population Membrane Permeable-Phenotype (%)” value?
**A.** 4% and 6%

**Q.** And the “Population Mitochondria Different-Phenotype (%)” value?
**A.** 0% and 1%

**Q.** What about the “Population Mitotic Cells (%)” value of the same molecule?
**A.** 11% and 0%

**Q.** And the “Population Normal (%)” value?
**A.** 99% and 97%

**Q.** And the “Population Pyknosed Nuclei (%)” value?
**A.** 10%

**Q.** And the “Population Tubulin-Different-Phenotype (%)” value?
**A.** 3% and 4%

**Q.** What about the “Total Cell Count” value of the same molecule?
**A.** 362 and 165

**Q.** What does the source list for `Cl.N=C(N)NC(=O)Cc1c(Cl)cccc1Cl` [GUANFACINE HYDROCHLORIDE]?
**A.** Population Apoptotic (%): 90% and 95%; Population Fragmented Nuclei (%): 21% and 14%; Population Healthy Nuclei (%): 68% and 74%; Population Hoechst High Intensity Objects (%): 2% and 1%; Population Membrane Permeable-Phenotype (%): 8% and 10%; Population Mitochondria Different-Phenotype (%): 3% and 1%; Population Mitotic Cells (%): 9% and 4%; Population Normal (%): 97% and 98%; Population Pyknosed Nuclei (%): 10% and 11%; Population Tubulin-Different-Phenotype (%): 4% and 3%; Total Cell Count: 440 and 213
